Assay results from ChEMBL document CHEMBL4732073, “1-BENZYLSPIRO[PIPERIDINE-4,1'-PYRIDO[3,4-b]indole] 'co-potentiators' for minimal function CFTR mutants” (Eur J Med Chem, 2021).
The source made the active and inactive calls. The calls are words filed in the database; no cut-off is given here.

System: Cystic fibrosis transmembrane conductance regulator (Homo sapiens), P13569 [N1303K]
Experiment: Potentiation of CFTR N1303K mutant (unknown origin) expressed in human 16HBE14o- cells assessed as increase in VX-770-stimulated chloride current in presence of forskolin by short circuit method
Type: cell-based
Conditions: filed as activator
Outline: (§1)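 Gene-edited 16HBE14o- cells grown on permeable supports; short-circuit current at 37 °C with a chloride gradient in Hepes-buffered solutions. Sequential additions: 20 μM forskolin, 5 μM VX-770, 10 μM test compound, then 10 μM CFTRinh-172. Change in current (ΔIsc) reported as mean ± S.E.M., n = 3.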

Cystic fibrosis transmembrane conductance regulator (Homo sapiens), P13569 [N1303K], sequence (P13569 whole entry N1303K): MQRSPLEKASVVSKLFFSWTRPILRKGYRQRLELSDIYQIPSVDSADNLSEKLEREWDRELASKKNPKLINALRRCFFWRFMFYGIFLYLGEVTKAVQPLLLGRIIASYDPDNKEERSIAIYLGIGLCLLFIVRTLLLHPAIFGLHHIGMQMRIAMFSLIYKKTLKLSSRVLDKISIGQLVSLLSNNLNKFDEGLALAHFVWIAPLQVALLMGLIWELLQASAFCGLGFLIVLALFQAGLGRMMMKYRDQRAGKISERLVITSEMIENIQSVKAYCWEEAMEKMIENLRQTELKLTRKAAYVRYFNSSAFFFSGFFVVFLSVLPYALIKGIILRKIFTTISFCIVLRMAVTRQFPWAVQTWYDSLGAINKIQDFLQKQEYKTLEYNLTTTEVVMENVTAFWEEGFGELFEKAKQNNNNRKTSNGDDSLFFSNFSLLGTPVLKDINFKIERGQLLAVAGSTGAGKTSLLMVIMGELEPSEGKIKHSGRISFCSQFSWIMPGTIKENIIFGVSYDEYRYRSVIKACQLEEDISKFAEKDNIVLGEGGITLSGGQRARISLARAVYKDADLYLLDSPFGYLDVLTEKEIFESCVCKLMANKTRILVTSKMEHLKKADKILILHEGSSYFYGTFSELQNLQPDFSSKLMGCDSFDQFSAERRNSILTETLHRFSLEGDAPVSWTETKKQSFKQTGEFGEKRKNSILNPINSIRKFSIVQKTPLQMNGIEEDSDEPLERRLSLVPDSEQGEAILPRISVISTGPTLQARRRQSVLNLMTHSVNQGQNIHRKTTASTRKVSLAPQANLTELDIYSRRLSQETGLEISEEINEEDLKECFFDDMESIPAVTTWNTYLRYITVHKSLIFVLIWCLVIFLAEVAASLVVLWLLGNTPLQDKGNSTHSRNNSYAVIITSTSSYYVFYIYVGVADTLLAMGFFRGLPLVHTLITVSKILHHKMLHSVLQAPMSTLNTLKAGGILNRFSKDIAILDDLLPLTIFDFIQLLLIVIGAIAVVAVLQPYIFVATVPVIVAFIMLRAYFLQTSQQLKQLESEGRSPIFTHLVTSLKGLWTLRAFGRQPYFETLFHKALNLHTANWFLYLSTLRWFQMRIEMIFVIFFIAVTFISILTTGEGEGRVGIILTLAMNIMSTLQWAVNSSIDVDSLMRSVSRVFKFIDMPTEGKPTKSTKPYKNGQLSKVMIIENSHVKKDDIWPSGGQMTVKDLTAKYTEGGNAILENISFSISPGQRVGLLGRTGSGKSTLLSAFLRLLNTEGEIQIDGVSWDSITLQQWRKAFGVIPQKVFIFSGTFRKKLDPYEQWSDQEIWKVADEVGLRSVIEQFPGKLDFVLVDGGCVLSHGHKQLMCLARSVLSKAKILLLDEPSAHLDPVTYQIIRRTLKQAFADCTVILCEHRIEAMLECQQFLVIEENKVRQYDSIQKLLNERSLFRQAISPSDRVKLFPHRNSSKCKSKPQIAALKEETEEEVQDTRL

| Activity | Structure (SMILES) |
| --- | --- |
| Active | COc1ccc2[nH]c3c(c2c1)CCNC31CCN(Cc2cc(F)c(F)cc2F)CC1 |

System: not listed separately
Experiment: Potentiation of CFTR I1234del mutant (unknown origin) expressed in rat FRT cells assessed as increase in VX-770-stimulated chloride current in presence of forskolin by short circuit method
Type: cell-based
Conditions: Homo sapiens
Outline: (§2)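 FRT cells stably expressing the mutant CFTR, corrected with 3 μM VX-661 for 18–24 hours, then grown on permeable supports. Short-circuit current at 37 °C in HCO3-buffered solutions with a chloride gradient. Basolateral membrane permeabilized with 250 μg/ml amphotericin B. Additions: 20 μM forskolin, 5 μM VX-770, test compound at a range of concentrations, then 10 μM CFTRinh-172. Concentration dependence n=3, mean ± S.E.M.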

| EC50 [µM] | Structure (SMILES) |
| --- | --- |
| 0.7 | COc1ccc2[nH]c3c(c2c1)CCNC31CCN(Cc2cc(F)c(F)cc2F)CC1 |

System: Cystic fibrosis transmembrane conductance regulator (Homo sapiens), P13569 [N1303K]
Experiment: (§3) Potentiation of CFTR N1303K mutant (unknown origin) expressed in rat FRT cells assessed as increase in VX-770-stimulated chloride current in presence of forskolin by short circuit method
Type: cell-based
Conditions: not given
Outline: as §2

| Structure (SMILES) | Activity |
| --- | --- |
| COc1ccc2[nH]cc(CCNC3CCN(Cc4ccccc4)CC3)c2c1 | inactive |
| COc1ccc2c(c1)c1c(n2C)C2(CCN(Cc3ccc(F)cc3F)CC2)NCC1 | inactive |
| COc1ccc2[nH]c3c(c2c1)CCNC31CCCN(Cc2ccc(F)cc2F)C1 (configuration not stated) | inactive |
| COc1ccc2[nH]c3c(c2c1)CCNC31CCN(Cc2ccc(F)cc2F)C1 (configuration not stated) | inactive |
| COc1ccc2[nH]c3c(c2c1)CCNC31CCNCC1 | inactive |

The remaining lines, values ahead:

| Activity | Structure (SMILES) |
| --- | --- |
| inactive | COc1ccc2[nH]c3c(c2c1)CCNC31CCN(Cc2ccc(C(C)(C)C)cc2)CC1 |
| inactive | COc1ccc2[nH]c3c(c2c1)CCN[C@@]31CCN2Cc3ccccc3C[C@H]2C1 (racemic) |

Biological target: Cystic fibrosis transmembrane conductance regulator (Homo sapiens, UniProt P13569, N1303K)
Experiment: as §3
Type: cell-based
Conditions: not given
Outline: as §2

Cystic fibrosis transmembrane conductance regulator, sequence (P13569 whole entry N1303K): as above

| Structure (SMILES) | EC50 [µM] |
| --- | --- |
| COc1ccc2[nH]c3c(c2c1)CCNC31CCN(Cc2ccc([N+](=O)[O-])cc2F)CC1 | 5.9 |
| COc1ccc2[nH]c3c(c2c1)CCNC31CCN(Cc2ccc(Cl)cc2Cl)CC1 | 1.8 |
| COc1ccc2[nH]c3c(c2c1)CCNC31CCN(Cc2ccco2)CC1 | 16.4 |
| COc1ccc2[nH]c3c(c2c1)CCNC31CCN(Cc2ccc(Br)c(F)c2)CC1 | 1.8 |
| COc1ccc2[nH]c3c(c2c1)CCNC31CCN(Cc2ccccc2)CC1 | 12.6 |
| Fc1ccc(CN2CCC3(CC2)NCCc2c3[nH]c3ccc(Br)cc23)c(F)c1 | 21 |
| COc1ccc2[nH]c3c(c2c1)CCNC31CCN(Cc2ccc(F)cc2F)CC1 | 2 |
| Fc1ccc(CN2CCC3(CC2)NCCc2c3[nH]c3ccccc23)c(F)c1 | 8.2 |
| COc1ccc2[nH]c3c(c2c1)CCNC31CCN(Cc2cccnc2)CC1 | 17 |
| COc1ccc2[nH]c3c(c2c1)CCNC31CCN(Cc2ccc(Br)cc2F)CC1 | 1.6 |
| COc1ccc2[nH]c3c(c2c1)CCNC31CCN(Cc2ccccc2Cl)CC1 | 2.2 |
| COc1ccc2[nH]c3c(c2c1)CCNC31CCN(Cc2ccccn2)CC1 | 11.5 |
| COc1ccc2[nH]c3c(c2c1)CCNC31CCN(Cc2ccc(F)c(F)c2)CC1 | 11 |

Other lines, results leading:

| EC50 [µM] | Structure (SMILES) |
| --- | --- |
| 20 | COc1ccc2[nH]c3c(c2c1)CCNC31CCN(C(C)c2ccccc2)CC1 (configuration not stated) |
| 20 | COc1ccc2[nH]c3c(c2c1)CCNC31CCCN(Cc2ccc(F)cc2F)CC1 (configuration not stated) |
| 13.6 | COc1ccc2[nH]c3c(c2c1)CCNC31CCN(Cc2cccc(F)c2F)CC1 |
| 4.5 | COc1ccc2[nH]c3c(c2c1)CCNC31CCN(Cc2c(F)ccc(Cl)c2F)CC1 |
| 2.5 | COc1ccc2[nH]c3c(c2c1)CCNC31CCN(Cc2cc(F)cc(Cl)c2)CC1 |
| 11.1 | COc1ccc2[nH]c3c(c2c1)CCNC31CCN(Cc2cc(F)ccc2F)CC1 |
| 11.1 | COc1ccc2[nH]c3c(c2c1)CCNC31CCN(Cc2cc(F)cc(F)c2)CC1 |
| 7.1 | COc1ccc2[nH]c3c(c2c1)CCNC31CCN(Cc2cc(Cl)ccc2[N+](=O)[O-])CC1 |

System: 16HBE14o-
Experiment: Potentiation of CFTR I1234del mutant (unknown origin) expressed in human 16HBE14o- cells assessed as increase in VX-770-stimulated chloride current in presence of forskolin by short circuit method
Type: cell-based
Conditions: filed as activator
Outline: as §1

| Structure (SMILES) | Activity |
| --- | --- |
| COc1ccc2[nH]c3c(c2c1)CCNC31CCN(Cc2cc(F)c(F)cc2F)CC1 | Active |

System: Cystic fibrosis transmembrane conductance regulator (Homo sapiens), P13569 [R347P]
Experiment: Potentiation of CFTR R347P mutant (unknown origin) expressed in rat FRT cells assessed as effect on VX-770-stimulated chloride current in presence of forskolin by short circuit method
Type: cell-based
Conditions: not given
Outline: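 R347P-CFTR FRT cells, corrected with 3 μM VX-661 for 18–24 h. Short-circuit current at 37 °C in HCO3-buffered solutions with a chloride gradient. Basolateral membrane permeabilized with 250 μg/ml amphotericin B. Sequential additions: 20 μM forskolin, 5 μM VX-770, 20 μM test compound, then 10 μM CFTRinh-172.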

Cystic fibrosis transmembrane conductance regulator (Homo sapiens), P13569 [R347P], sequence (P13569 whole entry R347P): as the sequence (P13569 whole entry N1303K) above, with R347P, K1303N counted along it

| Activity | Structure (SMILES) |
| --- | --- |
| inactive | COc1ccc2[nH]c3c(c2c1)CCNC31CCN(Cc2cc(F)c(F)cc2F)CC1 |
